Screening data as filed in PubChem BioAssay.
A selection: hits, their analogues and other compounds. The true share with any hit is near 6.4%.
PostGolgi ctrl: growth of the yeast control strain, post-Golgi counter-screen. efflux-deficient yeast background strain, growth absorbance A615, 16 h. inhibition, % at 10 µM. hit rate 5% among 98,000
PLK1 PBD inh: inhibitors of human Plk1 polo box domain binding | P53350 | inhibition, %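 (tested at about 20 µM)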 | AID 693 | Plk1 PBD phosphopeptide binding, fluorescence polarization | hit rate 0.13% among 97,000; in the data active = inhibition above about 34%, passing the limit was not always enough
PostGolgi yeast: growth inhibition of a yeast mutant, post-Golgi transport screen | post-Golgi transport phenotypic cell assay | hit rate 0.9% among 98,000 | inhibition, % at 10 µM | AID 739;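 note: yeast cells grown in 1536-well plates; yeast grown about 18 h at 30C before absorbance read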
EphB4 ephrin blk: antagonists of human EphB4-ephrin-B2 interaction. P54760. EphB4 LBD / TNYL-RAW-Alexa532 peptide, fluorescence polarization. inhibition, % at 7 µM. hit rate 0.15% among 97,000. AID 720;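 active = inhibition above the screen-wide mean inhibition plus 3 SD, cut at about 15% in these data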
Target sequence (P54760 whole entry, looked up, the tested form may be a part): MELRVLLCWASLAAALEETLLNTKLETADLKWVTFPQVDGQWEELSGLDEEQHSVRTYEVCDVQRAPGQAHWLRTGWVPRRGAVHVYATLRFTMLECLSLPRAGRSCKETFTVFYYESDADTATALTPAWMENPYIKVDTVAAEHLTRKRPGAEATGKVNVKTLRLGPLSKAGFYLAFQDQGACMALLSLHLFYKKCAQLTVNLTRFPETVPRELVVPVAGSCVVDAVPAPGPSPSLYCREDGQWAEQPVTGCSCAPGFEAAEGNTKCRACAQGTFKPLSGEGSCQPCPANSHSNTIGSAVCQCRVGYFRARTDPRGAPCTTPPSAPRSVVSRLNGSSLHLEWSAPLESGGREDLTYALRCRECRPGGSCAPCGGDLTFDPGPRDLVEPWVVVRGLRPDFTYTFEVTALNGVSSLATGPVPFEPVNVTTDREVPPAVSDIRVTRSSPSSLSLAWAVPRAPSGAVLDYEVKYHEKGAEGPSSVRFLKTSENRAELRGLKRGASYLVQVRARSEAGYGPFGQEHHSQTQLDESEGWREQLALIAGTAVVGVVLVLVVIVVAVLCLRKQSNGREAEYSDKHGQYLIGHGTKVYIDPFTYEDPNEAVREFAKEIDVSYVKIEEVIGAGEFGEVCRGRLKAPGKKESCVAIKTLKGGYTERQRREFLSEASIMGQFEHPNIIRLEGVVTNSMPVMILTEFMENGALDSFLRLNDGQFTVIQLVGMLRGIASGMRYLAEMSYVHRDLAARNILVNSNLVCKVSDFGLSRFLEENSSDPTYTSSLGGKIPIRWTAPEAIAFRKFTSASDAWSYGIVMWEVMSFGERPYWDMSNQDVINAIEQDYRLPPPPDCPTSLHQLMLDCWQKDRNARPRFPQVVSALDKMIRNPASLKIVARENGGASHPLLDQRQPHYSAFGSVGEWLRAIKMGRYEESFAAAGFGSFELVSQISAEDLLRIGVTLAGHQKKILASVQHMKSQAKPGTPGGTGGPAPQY
Rev-RRE block: disrupts HIV-1 Rev binding to RRE RNA | AID 704 | hit rate 0.79% among 97,000 | Rev peptide-RRE RNA binding, FRET | inhibition, % at 8 µM | P05866;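 active = inhibition above the screen-wide mean plus 3 SD, cut at about 35% in these data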
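Assay system: Rev peptide and RRE RNA, both fluorescently labelled; times: 5 min preincubation and 15 min binding, 25 °C; detection: FRET, ex 480 nm, em 540 and 671 nm; read-out basis: % inhibition from 671/540 nm acceptor-to-donor ratio, scaled between controls; benchmarks: DMSO low control, neomycin B high control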
PLK1 inh: PLK1 (human) kinase inhibition; P53350; inhibition, % at 10 µM; recombinant PLK1 kinase, TR-FRET peptide phosphorylation; AID 619; hit rate 0.53% among 97,000;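 active = inhibition of 50% or more in the single-concentration screen; inactive = inhibition below 50%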
PLK1 inh conf: confirmation of human PLK1 kinase inhibitors; shares compounds with PLK1 inh; recombinant PLK1 kinase, TR-FRET peptide phosphorylation; inhibition, % at 10 µM; hit rate 20% among 210; AID 744;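 active = inhibition at or above 50% in each of two repeat confirmation tests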
TR-FRET interf: counter-screen for Plk1 inhibitors: compound assay interference. shares compounds with PLK1 inh. 210 tested, under 10 active. Plk1 TR-FRET assay interference, compound added post-reaction. AID 756. inhibition (interference), % at 10 µM;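 active = both duplicate runs show 50% or greater inhibition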
Numbers stand for hits; [ ] = dose if it differs, or a comment. Cut-off read from the data, not from the text of the source, unless noted: active = inhibition above about 30%; inactive = the rest.

How did Cc1ccc(NC(=O)c2sc3ccccc3c2Cl)nc1 do in these assays?
PostGolgi ctrl: 31; PLK1 PBD inh: inactive; PostGolgi yeast: inactive; EphB4 ephrin blk: inactive; Rev-RRE block: inactive; PLK1 inh: inactive

Results for Cc1nnc(SCC(=O)Nc2nc(-c3ccccc3)cs2)n1N ?
PostGolgi ctrl: inactive; PLK1 PBD inh: inactive; PostGolgi yeast: inactive; EphB4 ephrin blk: inactive; Rev-RRE block: inactive; PLK1 inh: inactive

How did COc1ccc(OC)c(-n2c(SCC(=O)Nc3cc(C)on3)nnc2-c2c[nH]c3ccccc23)c1 do in these assays?
PostGolgi ctrl: inactive; PLK1 PBD inh: inactive; PostGolgi yeast: inactive; EphB4 ephrin blk: inactive; Rev-RRE block: inactive; PLK1 inh: 68.4

Results for CCCc1nc(SCc2ccccn2)c2c(=O)n(C)c(=O)n(C)c2n1 ?
PostGolgi ctrl: inactive; PLK1 PBD inh: inactive; PostGolgi yeast: inactive; EphB4 ephrin blk: inactive; Rev-RRE block: inactive; PLK1 inh: inactive

What do the screens show for `O=C(NCc1ccccc1)C(c1ccncc1)N(C(=O)c1csnn1)C1CC1` (centres undefined)?
PostGolgi ctrl: inactive; PLK1 PBD inh: inactive; PostGolgi yeast: inactive; EphB4 ephrin blk: inactive; Rev-RRE block: inactive; PLK1 inh: inactive

What do the screens show for `NC/C(=N\O)c1ccc(Cl)cc1Cl`?
PostGolgi ctrl: inactive; PLK1 PBD inh: inactive; PostGolgi yeast: inactive; EphB4 ephrin blk: inactive; Rev-RRE block: inactive; PLK1 inh: inactive

What do the screens show for `COC(=O)c1ccc(C(=O)OC)c(NC(=O)CSc2cccc[n+]2[O-])c1`?
PostGolgi ctrl: inactive; PLK1 PBD inh: inactive; PostGolgi yeast: inactive; EphB4 ephrin blk: inactive; Rev-RRE block: inactive; PLK1 inh: inactive

Results for COc1ccc2c(c1)CCc1c(C(=O)N3CC4(C)CC3CC(C)(C)C4)noc1-2 (centres undefined) ?
PostGolgi ctrl: 37.6; PLK1 PBD inh: inactive; PostGolgi yeast: inactive; EphB4 ephrin blk: inactive; Rev-RRE block: inactive; PLK1 inh: inactive

What do the screens show for `OC(CN1C2=NCCCN2c2ccccc21)c1ccc(Cl)cc1` (centres undefined)?
PostGolgi ctrl: inactive; PLK1 PBD inh: inactive; PostGolgi yeast: inactive; EphB4 ephrin blk: inactive; Rev-RRE block: inactive; PLK1 inh: 80; PLK1 inh conf: inactive; TR-FRET interf: inactive

What do the screens show for `CCOC(=O)N1CCC(=NNS(=O)(=O)c2cccc([N+](=O)[O-])c2)CC1`?
PostGolgi ctrl: inactive; PLK1 PBD inh: inactive; PostGolgi yeast: inactive; EphB4 ephrin blk: inactive; Rev-RRE block: inactive; PLK1 inh: inactive

How did Cc1cc(O)c(C(C)C)cc1NC(=O)c1cccc(Cl)c1 do in these assays?
PostGolgi ctrl: inactive; PLK1 PBD inh: inactive; PostGolgi yeast: inactive; EphB4 ephrin blk: inactive; Rev-RRE block: inactive; PLK1 inh: inactive

What do the screens show for `COc1ccccc1C(=O)Oc1ccc(C(C)(C)C)cc1`?
PostGolgi ctrl: inactive; PLK1 PBD inh: inactive; PostGolgi yeast: inactive; EphB4 ephrin blk: inactive; Rev-RRE block: inactive; PLK1 inh: inactive

How did Cn1c(=O)c2c3c(sc2n2c(SCC(N)=O)nnc12)CC(C(C)(C)C)CC3 (centres undefined) do in these assays?
PostGolgi ctrl: inactive; PLK1 PBD inh: inactive; PostGolgi yeast: inactive; EphB4 ephrin blk: inactive; Rev-RRE block: inactive; PLK1 inh: inactive

Results for COc1ccc(C(=O)N2CCN(C(=O)Cc3ccccc3)CC2)cc1OC ?
PostGolgi ctrl: 46.5; PLK1 PBD inh: inactive; PostGolgi yeast: inactive; EphB4 ephrin blk: inactive; Rev-RRE block: inactive; PLK1 inh: inactive

How did Cc1onc(-c2ccccc2)c1C(=O)Nc1nc(-c2cc(F)ccc2F)cs1 do in these assays?
PostGolgi ctrl: inactive; PLK1 PBD inh: inactive; PostGolgi yeast: inactive; EphB4 ephrin blk: inactive; Rev-RRE block: inactive; PLK1 inh: inactive

What do the screens show for `Cc1cc2oc(C(=O)NCc3ccncc3)c(C)c2cc1C`?
PostGolgi ctrl: 36; PLK1 PBD inh: inactive; PostGolgi yeast: inactive; EphB4 ephrin blk: inactive; Rev-RRE block: inactive; PLK1 inh: inactive

How did CCOc1ccc2nc(N3CCC(C(=O)N4CCN(C(=O)c5ccco5)CC4)CC3)sc2c1 do in these assays?
PostGolgi ctrl: inactive; PostGolgi yeast: inactive

How did NC(=O)c1c(NC(NC(=O)c2ccco2)C(=O)c2ccc(Cl)cc2)sc2c1CCCC2 (centres undefined) do in these assays?
PostGolgi ctrl: inactive; PLK1 PBD inh: inactive; PostGolgi yeast: inactive; EphB4 ephrin blk: inactive; Rev-RRE block: inactive; PLK1 inh: inactive

What do the screens show for `O=S(=O)(c1ccc(Br)cc1)N1CCCC1c1nc2ccccc2s1` (centres undefined)?
PostGolgi ctrl: 40.0; PLK1 PBD inh: inactive; PostGolgi yeast: inactive; EphB4 ephrin blk: inactive; Rev-RRE block: inactive; PLK1 inh: inactive

What do the screens show for `CCn1c2ccccc2c2cc(/C(C)=N/O)ccc21`?
PostGolgi ctrl: 65.3; PLK1 PBD inh: inactive; PostGolgi yeast: inactive; EphB4 ephrin blk: inactive; Rev-RRE block: inactive; PLK1 inh: inactive

What do the screens show for `COc1ccccc1C(=O)NCCCn1cc(Br)c(C)n1`?
PostGolgi ctrl: inactive; PLK1 PBD inh: inactive; PostGolgi yeast: inactive; EphB4 ephrin blk: inactive; Rev-RRE block: inactive; PLK1 inh: inactive

How did COc1ccc(Cl)cc1NC(=O)Cn1c(=O)n2nc(C)nc2c2ccccc21 do in these assays?
PostGolgi ctrl: inactive; PLK1 PBD inh: inactive; PostGolgi yeast: inactive; EphB4 ephrin blk: inactive; Rev-RRE block: inactive; PLK1 inh: 78; PLK1 inh conf: inactive; TR-FRET interf: inactive

Results for O=c1oc2c3c4c(cc2c(C(F)(F)F)c1CCN1CCOCC1)CCCN4CCC3 ?
PostGolgi ctrl: inactive; PLK1 PBD inh: inactive; PostGolgi yeast: inactive; EphB4 ephrin blk: inactive; Rev-RRE block: 113[fluorescence artefact?]; PLK1 inh: inactive

How did O=C1c2cnc3nc(SCc4cccc(Cl)c4)nn3c2CC2c3ccccc3CCN12 (centres undefined) do in these assays?
PostGolgi ctrl: 42; PLK1 PBD inh: inactive; PostGolgi yeast: inactive; EphB4 ephrin blk: inactive; Rev-RRE block: inactive; PLK1 inh: inactive

Results for CCC(=O)c1ccc(OCC(O)CN(CCc2ccccc2)Cc2ccccc2)cc1 (centres undefined) ?
PostGolgi ctrl: 52; PLK1 PBD inh: inactive; PostGolgi yeast: inactive; EphB4 ephrin blk: inactive; Rev-RRE block: inactive; PLK1 inh: inactive

How did COc1ccc(C(=O)n2nnc3ccccc32)cc1Br do in these assays?
PostGolgi ctrl: inactive; PLK1 PBD inh: inactive; PostGolgi yeast: inactive; EphB4 ephrin blk: inactive; Rev-RRE block: inactive; PLK1 inh: inactive

How did CCN(Cc1ccccc1)C(=O)c1cc2c(=O)oc3ccc(C)cc3c2s1 do in these assays?
PostGolgi ctrl: 47; PLK1 PBD inh: inactive; PostGolgi yeast: inactive; EphB4 ephrin blk: inactive; Rev-RRE block: inactive; PLK1 inh: inactive

How did COc1cc(-c2cc(OC)c3c(C)oc(C)c3c(=O)c2)ccc1O do in these assays?
PostGolgi ctrl: 45.0; PLK1 PBD inh: inactive; PostGolgi yeast: inactive; EphB4 ephrin blk: inactive; Rev-RRE block: inactive; PLK1 inh: inactive
